Assay results of several laboratories.
Compare with care: the assays were run in different laboratories.
Target: Transient receptor potential cation channel subfamily M member 6 (TRPM6, Homo sapiens, UniProt Q9BX84)

SMILES | test | setting | remaining binding
O=C(c1ccc(Nc2ncc(Cl)c(-c3ccc(Cl)s3)n2)cc1)N1CCC(N2CCCC2)CC1 | binding, competition with immobilised ligand | 1 µM | 100%
CCN1CCN(Cc2ccc(C(=O)Nc3ccc(C)c(Oc4ccc5c(c4)CC(=O)N5)c3)cc2C(F)(F)F)CC1 | binding, competition with immobilised ligand | 1 µM | 100%
Cc1nc(C2CCN(C(=O)c3ccc(OC(F)(F)F)cc3N)CC2)c2ncc(N3CCN(C)CC3)cc2n1 | cell-free assay, competition with immobilised ligand | 1 µM | 100%
N[C@@H]1CCN(c2nccc(-c3cnn4ncccc34)n2)C1 | binding | 1 µM | 100%
CNCc1ccccc1-c1csc([C@@H](C)Nc2nc(C)nc3cc(OC)c(OC)cc23)c1 | cell-free assay, competition with immobilised ligand | 1 µM | 91%
CN(c1nccc(-c2cnn3ncccc23)n1)C1CC1 | binding | 1 µM | 100%
Cc1c[nH]c2nccc(Oc3c(F)cc(Nc4cc(Cl)nc(N)n4)cc3F)c12 | cell-free assay, competition with immobilised ligand | 0.1 µM | 83%
FC(F)(F)Oc1cccc(-c2cnc3ccc(-c4ccncc4)nn23)c1 | binding, competition with immobilised ligand | 5 µM | 84%
O=C(NCCCN1CCOCC1)c1ccc(Nc2ncc(Cl)c(-c3ccc(Cl)s3)n2)cc1 | binding, competition with immobilised ligand | 1 µM | 100%
COc1cnc(Nc2cccc(S(N)(=O)=O)c2)nc1N1CCN(c2ccccc2)C(=O)C1 | binding, competition with immobilised ligand | 1 µM | 93%
CN(CCCC(F)(F)F)c1nccc(-c2cnn3ncccc23)n1 | binding | 1 µM | 100%
c1cncc(-c2cccc(Nc3nccc(NC4CCCCC4)n3)c2)c1 | binding, competition with immobilised ligand | 10 µM | 97%
C[C@@H]1CCN(c2nccc(-c3cnn4ncccc34)n2)C1 | binding | 1 µM | 91%
O=C(NCC1CCOCC1)c1n[nH]cc1NC(=O)c1c(F)cccc1F | binding, competition with immobilised ligand | 1 µM | 85%
O=C(O)[C@H]1[C@H](Cn2nnc3ccccc3c2=O)CC[C@@H]1C(=O)c1ccc(OCCC2CCOCC2)cc1 | cell-free assay, competition with immobilised ligand | 1 µM | 100%
F[C@@H]1CCN(c2nccc(-c3cnn4ncccc34)n2)C1 | binding | 1 µM | 100%
O=C(NS(=O)(=O)c1ccc(NCC2CCOCC2)c([N+](=O)[O-])c1)c1ccc(N2CCN(Cc3ccc(C(F)(F)F)cc3-c3ccc(Cl)cc3)CC2)cc1Oc1cnc2[nH]ccc2c1 | cell-free assay, competition with immobilised ligand | 1 µM | 89%
CN(C)c1nccc(-c2cnc3ncccn23)n1 | binding | 1 µM | 75%
CCCCN(CCCC)C(=O)CN1C[C@H](c2cc(OC)c3c(c2)OCO3)[C@@H](C(=O)O)[C@@H]1CC(C)(C)CCC | cell-free assay, competition with immobilised ligand | 1 µM | 91.6%
O=C(c1ccc(Nc2ncc(Cl)c(-c3cc4ccccc4s3)n2)cc1)N1CCC(N2CCCC2)CC1 | binding, competition with immobilised ligand | 1 µM | 100%
